# Assay outcomes as filed in PubChem.
# Hits are enriched below; roughly 0.77% of the tested compounds scored in any of these assays.
# mIAP activ: increases mouse intestinal alkaline phosphatase activity; muIAP, CDP-Star luminescence, 30 min; stronger effect = higher value; 1 = vehicle-only enzyme signal, 0 = enzyme-free wells; activation factor at 10 µM; 0.24% of 330,000 active; AID 2805;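 active = activation factor of at least 2 at 20 µM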
#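 Assay system: mouse IAP enzyme; Reagent: CDP-Star chemiluminescent phosphatase substrate; Compound: DMSO-dissolved test compounds; Incubation: 30 min, room temperature; Technique: luminescence from enzymatic CDP-Star hydrolysis; Controls: DMSO-only wells and no-enzyme negative control.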
# bIAP inh: blocks bovine intestinal alkaline phosphatase activity | purified bovine IAP, CDP-star luminescence, 30 min | inhibition, % at 20 µM | 190,000 tested, under 10 active;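 active = over 50% inhibition of intestinal alkaline phosphatase at 20 µM in the single-dose screen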
#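 test system = bovine IAP enzyme | medium = DEA buffer 100 mM, pH 9.8, with MgCl2 1.0 mM, ZnCl2 0.02 mM | detection = luminescence | dosing = single compound dose of 20 µM, 2% DMSO final | incubation = 30 min reaction at room temperature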
# bIAP activator: increases bovine intestinal alkaline phosphatase activity; purified bovine IAP, CDP-star luminescence, 30 min; stronger effect = higher value; fold of DMSO-control signal, blank-subtracted; activation factor at 20 µM; 0.17% of 200,000 active;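 active = activation factor of 2 or more at 20 µM, a signal rise over negative controls twice the positive control's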
# hIAP block: human IAP inhibition | 0.12% of 330,000 active | inhibition, % at 10 µM | purified IAP, CDP-Star luminescence, 30 min | P09923;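 active = inhibition reaching a set limit with compound at 10 µM in the primary screen, cut at about 35% in these data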;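 note: plate controls were DMSO wells with enzyme for no effect and no-enzyme buffer wells for full effect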
# Target sequence (P09923 whole entry, looked up): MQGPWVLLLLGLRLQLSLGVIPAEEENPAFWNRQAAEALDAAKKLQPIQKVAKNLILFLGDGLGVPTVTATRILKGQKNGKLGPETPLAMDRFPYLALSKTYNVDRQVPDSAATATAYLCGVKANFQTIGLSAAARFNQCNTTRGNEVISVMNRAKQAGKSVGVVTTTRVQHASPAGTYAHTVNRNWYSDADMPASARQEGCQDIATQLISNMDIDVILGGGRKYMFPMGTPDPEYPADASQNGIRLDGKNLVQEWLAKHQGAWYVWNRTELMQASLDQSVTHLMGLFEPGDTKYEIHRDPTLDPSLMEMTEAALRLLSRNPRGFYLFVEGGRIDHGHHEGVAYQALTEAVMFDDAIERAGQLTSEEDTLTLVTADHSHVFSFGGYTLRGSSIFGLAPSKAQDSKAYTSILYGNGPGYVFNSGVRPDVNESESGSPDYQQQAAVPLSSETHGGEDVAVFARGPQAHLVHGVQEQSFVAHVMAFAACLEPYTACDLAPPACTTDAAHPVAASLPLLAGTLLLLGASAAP
# mIAP inh: mouse IAP inhibition | 0.2% of 330,000 active | AID 2806 | inhibition, % at 10 µM | purified mouse IAP, CDP-Star luminescence, 30 min;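 active = inhibition of at least 40% at 10 µM in the primary screen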;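 note: plate controls were DMSO with enzyme for no effect and no enzyme wells for full effect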
# hIAP activ: human IAP activation | P09923 | purified human IAP, CDP-Star luminescence, 30 min; stronger effect = higher value; 1 = vehicle-only enzyme, 0 = enzyme-free background | activation factor at 10 µM | 0.16% of 330,000 active | AID 2524;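 active = activation factor of the enzyme at least 2-fold when tested at 20 µM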
# hIAP act conf: human IAP activation confirmation; shares compounds with hIAP activ; purified IAP, CDP-Star luminescence, 30 min; stronger effect = lower value; activation (%Activity, negative = activation), % at 8.3 µM; 10% of 880 active;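 active = at least twofold enzyme activation in any of six single-dose repeats, which the averaged readout prints as negative percent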
# mIAP inh confirm: mouse IAP inhibition confirmation | shares compounds with mIAP inh | purified mouse IAP, CDP-Star luminescence, 30 min | inhibition, % at 10 µM | 4.7% of 11,000 active;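 active = inhibition of at least 40% at 10 µM in either of the two replicates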;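 note: plate controls were DMSO wells with enzyme for no effect and buffer wells lacking enzyme for full effect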
# * hit, by the source's call; i = inactive; x = no result shown.
SMILES,mIAP activ,bIAP inh,bIAP activator,hIAP block,mIAP inh,hIAP activ,hIAP act conf,mIAP inh confirm
CCSC(=O)N(CC)CC(=O)Nc1c(CC)cccc1CC,1.05,10.3,0.9,-8.4,-5.4,1.08,x,x
O=C(NN1C(=O)CSC1=S)C(=O)NN1C(=O)CSC1=S,0.111,-45.8,1.5,-145.4,88.9*,2.45*,73.8,91.8*
Cc1nn(C(C)C)c(C)c1CN1CCC(C(=O)Nc2cccc(-c3cccc(F)c3)c2)CC1,4.73*,x,x,i,-373.1,11*,-20.6,-388.8
OC[C@@H]1[C@@H](c2ccccc2)C(c2ccccc2)=NN1c1ccccc1,2.27*,x,x,x,-126.9,x,x,-115.2
O=C(CSc1nnc(COc2ccccc2Cl)o1)Nc1ccccc1,0.869,x,x,-0.5,13.1,1,x,x
COC(=O)c1ccc(NS(=O)(=O)c2ccc3[nH]c(=O)oc3c2)cc1,0.302,x,x,-11.2,69.8*,1.11,x,74.3*
Cc1c(CN2CCC(C(=O)Nc3cccc(-c4cccc(Cl)c4)c3)CC2)cnn1C,5.02*,x,x,i,-401.9,6.44*,-17.9,-311.8
Cn1c(NC(=O)Cc2cccs2)cc(=O)n(C)c1=O,1.04,12.1,0.9,0.2,-4.5,0.998,x,x
C#CCOCCOCCOCCNc1nc(N2CCN(C(=O)CCCCCCCCCCNC(=O)[C@H](CCC(=O)O)n3cc(CCCCCN)nn3)CC2)nc(N2CCN(C(=O)CCCCCCCCCCNC(=O)[C@@H]([C@H](C)O)n3cc(C)nn3)CC2)n1,1.03,x,x,-2.9,-3.2,1.03,x,x
O=C1/C(=C/C=C/c2ccco2)SC(=S)N1NS(=O)(=O)c1ccccc1,0.163,x,x,-21.7,83.7*,1.22,x,91.2*
O=C(Nc1cccc(-c2cccc(F)c2)c1)C1CCN(C2CCC2)CC1,3.14*,x,x,-115.6,-213.7,2.16*,67.6,-154.8
COc1ccccc1/C=C/CN1CCC(n2nccc2NC(=O)CCc2ccccc2)CC1,2.49*,x,x,-232.0,-149.1,3.32*,12.8,-120.6
O=C(NC1CC2CCC(C1)N2C(=O)NC1CCCCC1)NC12CC3CC(CC(C3)C1)C2 (stereo not given),1.07,-87.1,1.9,-1.3,-7.2,1.01,x,x
CCOC(=O)C1=C(C)N=c2s/c(=C\c3ccc(O)c([N+](=O)[O-])c3)c(=O)n2C1c1ccccc1OC (stereo not given),0.727,x,x,24.3,27.3,0.757,x,x
C[C@@H]1O[C@@H](OC2C(O)C(OCCc3ccc(O)c(O)c3)OC(CO)C2OC(=O)/C=C/c2ccc(O)c(O)c2)[C@H](O)[C@H](O)[C@H]1O (stereo not given in full),0.543,x,x,25.6,45.7*,0.744,x,41.5*
O=c1[nH]c(/C=C\c2ccc(O)c(O)c2)nc(O)c1[N+](=O)[O-],0.522,x,x,43.3*,47.8*,0.567,3.1,74.9*
CCSCCNC(=O)c1cc(-n2cnnc2)ccc1Cl,1.03,9.7,0.9,-8.0,-2.9,1.08,x,x
O=C1C2C3C=CC(C2C(=O)N1c1cccc(O)c1)C1C2C(=O)N(c4cccc(O)c4)C(=O)C2C31 (stereo not given),0.862,-7.8,1.1,12.1,13.8,0.879,x,x
Cc1ccc(NC(=O)CCC(=O)NNC(=S)Nc2ccc(F)cc2)c(C)c1,0.997,x,x,-70.2,0.3,1.7,x,x
O=C(NN1C(=O)c2ccccc2C1=O)c1ccccc1[N+](=O)[O-],1.11,-26.0,1.3,-7.8,-11.2,1.08,x,x
C=CCn1cc(CN2CCC(C(=O)Nc3cccc(-c4cccc(Cl)c4)c3)CC2)c(C)n1,6.48*,x,x,i,i,7.93*,-37.0,-274.2
O=C(COC(=O)Cc1ccc(S(=O)(=O)N2CCOCC2)s1)NCc1ccc(Cl)cc1,0.979,3.8,1,-11.0,2.1,1.11,x,x
COCc1ccc(CN2CCC(n3nccc3NC(=O)CCCc3ccccc3)CC2)o1,1.04,x,x,-32.8,-3.7,1.33,x,x
O=C(CSc1nnc(-c2ccco2)c(-c2ccco2)n1)c1ccccc1,0.504,2.5,1,-19.0,49.6*,1.19,x,50.6*
O=C(NC(=S)N1CCCCC1)C12CC3CC(CC(C3)C1)C2,0.984,26.2,0.7,-14.4,1.6,1.14,x,x
SMILES,mIAP activ,bIAP inh,bIAP activator,hIAP block,mIAP inh,hIAP activ,hIAP act conf,mIAP inh confirm
Cc1ccc(NC(=S)NC(=O)/C=C/c2ccco2)c(O)c1,0.534,-3.1,1,-0.9,46.6*,1.01,x,54.0*
O=C(CCNC(=O)c1ccc(Br)cc1)NCc1ccco1,0.998,x,x,-0.7,0.2,1.01,x,x
N#Cc1c(SCC(=O)Nc2ccc(C(F)(F)F)cc2)sc2c(O)cc(=O)[nH]c12,0.677,x,x,5.2,32.3,0.948,x,x
C=CCc1ccccc1OCC(O)Cn1ccnc1C (stereo not given),0.825,14.9,0.9,2.7,17.5,0.973,x,x
O=C(Nc1cccc(-c2cccc(Cl)c2)c1)C1CCN(CC2CCOC2)CC1 (stereo not given),3.02*,x,x,-310.7,-201.6,4.11*,-25.8,-131.6
CCCSc1cc(=O)n(-c2ccccc2)nc1C(=O)OCC,0.965,2.4,1,30.2,3.5,0.698,x,x
Cn1cc(CN2CCC(C(=O)Nc3cccc(-c4cccc(F)c4)c3)CC2)cn1,2.3*,x,x,-153.6,-129.9,2.54*,4.5,-129.4
Cc1cccc(NS(=O)(=O)c2ccc3[nH]c(=O)oc3c2)c1C,0.983,x,x,-7.6,1.7,1.08,x,x
S=C(Nc1ccc(Cl)cc1)NC1CC2CCCC(C1)N2C1CCCC1 (stereo not given),1.97,-50.1,1.5,8.7,-96.5,0.913,x,x
CS(=O)(=O)c1ccc2c(c1)sc1nc(=O)c(/C=C3/C=CC(=O)C(O)=C3)c(N)n12,0.251,x,x,58.5*,74.9*,0.415,-2.9,85.3*
CCc1ccc(NC(=O)Nc2ccc3c(c2)N(C)C(=O)CS3)cc1,2.87*,12.9,0.9,-60.2,-187.1,1.6,x,-113.8
O=C(CCc1nnc(Cc2ccc3c(c2)OCO3)o1)N(CC1CCC1)CC1CCCO1 (stereo not given),1,x,x,-8.7,0.0,1.09,x,x
Cc1cc(O)c(/C=N/Nc2ccc(F)cc2)c(=O)o1,1.03,-1.7,1,3.3,-3.3,0.967,x,x
O=C(Nc1cccc(-c2cccc(Cl)c2)c1)C1CCN(Cc2ccon2)CC1,2.33*,x,x,-101.0,-132.7,2.01*,-10.8,-73.1
COc1ccccc1CN1CCC(n2nccc2NC(=O)CCCc2ccccc2)CC1,2.04*,x,x,-230.9,-104.4,3.31*,-112.4*,-108.1
Cc1ccc(NC(=O)C2CC(=O)n3c(nc4ccccc43)N2)cc1C (stereo not given),3.51*,x,x,-114.9,-250.8,2.15*,-2.1,-119.6
O=C(NN1C(=O)/C(=C/c2ccc(O)cc2)SC1=S)c1ccccc1O,0.599,x,x,35.8*,40.1*,0.642,-23.3,55.7*
CCNS(=O)(=O)c1c(C)cc(C)c(N(C)S(=O)(=O)c2ccccc2)c1C,1.03,4.5,1,7.0,-3.1,0.93,x,x
CC(/C=N/NC(=O)c1n[nH]c2c1CCC2)=C\c1ccccc1,0.983,1.5,1,-51.8,1.7,1.52,x,x
Cn1c(N)c(C(=O)CSc2nn(-c3ccc(F)cc3)c(=S)s2)c(=O)n(C)c1=O,0.82,x,x,-3.4,18.0,1.03,x,x
O=C1/C(=C/c2ccc(O)c(O)c2)Oc2cc(O)ccc21,0.414,x,x,96.5*,58.6*,0.035,-0.6,69.3*
